PolyA inhibitor: yeast polyadenylation inhibition; actives 0.02% (n = 300,000); activity score, % at 12 µM; S. cerevisiae SKY197-pL101 polyadenylation reporter, beta-gal luminescence; efflux-impaired pdr1/pdr3 knockout yeast; score 100 = 6 SD above DMSO;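 active means lowest replicate activity score at least 50, where 100 means six control SD above control mean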;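 further: yeast exposed to compound for 9 h at 30 °C; higher score means more reporter readthrough which indicates perturbed polyadenylation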
procasp3 activ: activates human procaspase-3; P42574; activation, % at 8.5 µM; recombinant procaspase-3 D3A, Ac-DEVD-pNA absorbance 405 nm; actives 0.11% (n = 330,000);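 active means activation above the mean of all tested compounds plus 3 SD, cut at about 21% in these data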
Target sequence (P42574 whole entry D9A/D28A/D175A): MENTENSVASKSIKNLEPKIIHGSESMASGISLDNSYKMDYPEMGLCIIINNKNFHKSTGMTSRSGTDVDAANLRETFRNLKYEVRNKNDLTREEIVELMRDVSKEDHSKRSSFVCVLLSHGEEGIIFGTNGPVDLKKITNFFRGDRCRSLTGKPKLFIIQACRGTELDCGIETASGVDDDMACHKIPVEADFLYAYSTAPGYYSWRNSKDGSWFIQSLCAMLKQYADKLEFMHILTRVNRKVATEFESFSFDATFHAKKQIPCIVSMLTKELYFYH
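System: Procaspase-3 D3A mutant. Medium: Zinc-free 300 mM NaCl, 50 mM HEPES, 0.01% Triton X-100. Schedule: 1 h preincubation plus 2 h reaction at 25 °C. Measured by: 405 nm absorbance of p-nitroaniline, reads at 0 and 120 min. Read-out: percent activation relative to control range.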
procasp7 counter: activates human procaspase-7, counter-screen for procaspase-3 activators; P55210; recombinant procaspase-7, Ac-DEVD-pNA absorbance 405 nm; D23A/D198A/D206A triple mutant, cannot self-cleave; scale: DMSO 0, 5 µM enzyme 100; activation, % at 8.5 µM; actives 0.093% (n = 330,000); AID 463210;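 active means percent activation above the screen-wide mean plus 3 SD, cut at about 25% in these data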
Target sequence (P55210 whole entry D23A/D198A/D206A): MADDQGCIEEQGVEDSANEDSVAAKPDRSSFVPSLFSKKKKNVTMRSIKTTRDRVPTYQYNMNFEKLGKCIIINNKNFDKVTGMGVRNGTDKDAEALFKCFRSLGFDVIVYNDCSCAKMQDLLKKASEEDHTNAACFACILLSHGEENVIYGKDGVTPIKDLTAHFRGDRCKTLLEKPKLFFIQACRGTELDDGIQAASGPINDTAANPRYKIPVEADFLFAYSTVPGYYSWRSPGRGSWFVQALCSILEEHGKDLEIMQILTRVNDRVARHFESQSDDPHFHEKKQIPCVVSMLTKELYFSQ
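signal = Epi-absorbance of released pNA at 405 nm, two timepoints | assay system = Uncleavable procaspase-7 mutant enzyme | reagent = Ac-DEVD-pNA substrate, 400 µM as added | times = 1 h enzyme–compound preincubation and 2 h substrate reaction, both 25 °C | benchmarks = low DMSO alone, high DMSO plus 5 µM PC-7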
AHR act: human AHR activation; AHR-responsive luciferase reporter cells, luminescence; activation, % at 5 µM; actives 2.5% (n = 320,000); AID 2796; in the data active means activation above about 47%
Each line names hits and unclear results; the compound was inactive in the other large screens. Most compounds without a hit are left out; they make up all but 2.6% or so of the library.

NS(=O)(=O)c1cccc(NC(=O)CC(NC(=O)c2ccccc2Cl)c2ccccc2)c1 (stereo not drawn)	none
COc1ccc(O)c(-c2cc(-c3cccc(Br)c3)n[nH]2)c1	AHR act 64
CCC(CC)c1nnc(NC(=O)c2ccc3c(c2)OCO3)s1	AHR act 64
COc1cc(OC)c(C(=O)O/N=C(\N)c2ccccc2)cc1OC	AHR act 77.6
N#CCCn1nc(-c2ccccc2)cc1Nc1ccccc1NC(=O)c1cccs1	AHR act 49
O=c1c2ccccc2nc(-c2ccco2)n1/N=C/c1ccco1	AHR act 61.8
CCOc1ccccc1/C=C/C(=O)c1ccc(Cl)cc1	AHR act 70.5
CN1CCN(C(=O)CNc2ccc(C(F)(F)F)cc2[N+](=O)[O-])CC1	none
COc1ccc(-c2cc(-c3ccccc3)nc(SCC(=O)Nc3nccs3)c2C#N)cc1	none
O=C(Nc1ccc(Br)c(C(F)(F)F)c1)c1ccccc1	AHR act 50.6
COc1ccc(/C(=N/Nc2ncnc3ccccc23)C(=O)O)cc1	AHR act 72.9
Cn1c(O)c(N=NC(=O)CNC(=O)c2ccccc2)c2ccccc21	none
CSc1nc2[nH]c3c(c2c2ncnn12)CCCC3	AHR act 47
Nc1ccc2nc(-c3ccccc3)[nH]c2c1	AHR act 67.0
O=C(OCCN1CCOCC1)c1ccc(Cl)cc1Cl	none
COc1ccccc1/C=C/C(=O)NC(=S)NC(C)C	AHR act 67.8
CCCCOC(=O)NS(=O)(=O)c1sc(CC(C)C)cc1-c1ccc(Cn2c(CC)nc3c(C)cc(C)nc32)cc1	none (no result: PolyA inhibitor)
CC(=O)c1c(C)[nH]c(C(=O)Nc2ccccc2N2CCOCC2)c1C	AHR act 71.5
CC(C)n1c(O)c(/C=C2\C=Nc3ccccc32)sc1=Nc1ccccc1	none
Cc1cccc(/C=N/NC(=O)Cc2ccc(Cl)cc2)c1O	AHR act 52
CCn1nc(NC(=O)c2cccnc2)c2cc3ccccc3nc21	AHR act 63.7
N#C/C(=C\c1c(Cl)cccc1Cl)c1nc2ccccc2[nH]1	AHR act 68.6
CCOC(=O)C1C(c2ccc([N+](=O)[O-])cc2)C2C(=O)NN=C2CC1(C)O (stereo not drawn)	none
N#Cc1ccc(OCC(=O)Nc2nc(-c3cccnc3)cs2)cc1	AHR act 48.6 (no result: PolyA inhibitor)
Nc1cc(=O)[nH]c(SCC(=O)c2ccc(O)cc2O)n1	none
Cc1nc(CC(=O)Nc2nccs2)cs1	none
C=CCn1c(=N)n(CC(=O)OC)c2ccccc21	none
Cc1nn(C)cc1/C=N\NC(=O)c1csc2c1CCCC2	none
COc1ccc(N2CCN(C(=O)COC(=O)c3ccc(CSC)o3)CC2)cc1	none (no result: PolyA inhibitor)
COc1ccc(-c2ccc(/C=C3/C(=N)N4C=CSC4=NC3=O)o2)c([N+](=O)[O-])c1	AHR act 49.2
Cc1cccc(OCC(=O)Nc2nc(-c3ccncc3)cs2)c1	none (no result: PolyA inhibitor)
CN(CC(=O)Nc1ccccc1Cl)C(=O)Cn1cnc2ccc(Cl)cc2c1=O	none (no result: PolyA inhibitor)
CCC(=O)Nc1ccc(-c2nn3c(C)nnc3s2)cc1C	AHR act 54
Fc1ccc(C2=CC(c3ccc(Br)o3)n3ncnc3N2)cc1 (stereo not drawn)	AHR act 86.5 (no result: PolyA inhibitor)
CN(C)CCCNc1nc(N)c([N+](=O)[O-])c(NCCO)n1	none
COc1ccc2c(c1)oc1c(SCc3nc4ccccc4[nH]3)nc(C)nc12	AHR act 53.6 (no result: PolyA inhibitor)
CCOC(=O)Cc1cc(-c2ccccc2)nc2ccc3ccccc3c12	AHR act 93.2
COc1ccc(-c2cn3c(C)c(C(=O)NC(C)(C)C)sc3n2)cc1	AHR act 54.9
Cc1ccc2nc(SCC(=O)Nc3cccc([N+](=O)[O-])c3)[nH]c2c1	AHR act 89.3
COc1ccc(/C=N/OCC(=O)NCc2cccs2)c(OC)c1	AHR act 47.7
CCC(C)Nc1nc(N)c([N+](=O)[O-])c(Nc2ccccc2OC)n1 (stereo not drawn)	AHR act 69.4
Cc1nc2c3cnn(-c4ccccc4)c3ncn2n1	AHR act 68.5
CCOC(=O)/C(=C/c1ccc(N2CCC(c3ccccc3)=N2)cc1)C(C)=O	none (no result: procasp3 activ, procasp7 counter, AHR act)
CC(C)(C)c1ccc(C(=O)N/C(=C\c2cccc([N+](=O)[O-])c2)C(=O)Nc2cccc(C(=O)O)c2)cc1	AHR act 67.5
O=C(NCc1ccccc1)c1ccc2ccccc2n1	none
N#CCSc1nc2ccccc2c2nc3ccccc3n12	AHR act 48.1
COc1ccc(S(=O)(=O)Nc2ccccc2C(=O)N2CCOCC2)cc1OC	none
CCOc1ccccc1NC(=O)CN1C(=O)NC(Cc2c[nH]c3ccccc23)C1=O (stereo not drawn)	none (no result: PolyA inhibitor)
CCC(C)NC(=O)CSc1ccc(Cl)cc1 (stereo not drawn)	none
Cc1csc(=NC(=O)c2ccccc2)n1C	none
CCCCn1c(O)c(/C=C2\C=NN=C2c2ccccc2)sc1=S	AHR act 66
COc1cc(NC(=O)c2c(F)c(F)c(F)c(F)c2F)c(OC)cc1Cl	none
N#Cc1cccn1-c1nccc(-c2cccs2)n1	AHR act 65
COc1ccccc1N1C(=O)N(C(C)=O)C2C1Nc1ccccc1N2C (stereo not drawn)	AHR act 60.1
Cc1cccc(NC(=O)c2cc(-c3cc(C)cc(C)c3O)n[nH]2)c1	AHR act 65.5
c1ccc(Cn2nc(-c3ccccc3)nc2-c2ccccc2)cc1	none
Cc1ccc(N=Nc2c(C)[nH][nH]c2=O)c(C)c1	AHR act 48
COc1cc2ccccc2cc1C(=O)N/N=C/c1ccc2c(c1)OCO2	none (no result: procasp3 activ, procasp7 counter, AHR act)
Nc1ccccc1C#CC(=O)c1ccccc1	none
CCOc1ccc(C2C=C(c3ccc(F)cc3)Nc3ncnn32)cc1 (stereo not drawn)	AHR act 62.7
Cc1ccccc1NC(=S)c1nc2ccccc2[nH]1	AHR act 47.0
Cc1nnc(SCc2nc(N)nc(Nc3ccccc3)n2)s1	PolyA inhibitor inconclusive
O=C(Nc1ccc2c(c1)OCO2)N1CCCc2ccccc21	AHR act 55.5
Cc1ccc(Nc2nc(-c3ccncc3)nc3ccccc23)cc1	none
Fc1ccccc1Nc1nc(-c2ccncc2)nc2ccccc12	AHR act 56
O=C(NC1CCCCC1)c1ccc(-c2ccccc2[N+](=O)[O-])o1	AHR act 59.4
Cc1nn(-c2ccccc2)c(Cl)c1C(=O)NCCN(C)C	none
CSc1nc(/C=C2\C=Nc3ccccc32)c(O)n1C	AHR act 50.6
COc1ccccc1NC(=O)c1[nH]c(C)c(C(C)=O)c1C	AHR act 54.7
C/C(=N\Nc1ncc(Cl)cc1Cl)c1ccc(OC(F)F)cc1	AHR act 62.8
O=C(Nc1ccc2c(c1)OCO2)Nc1ccccc1F	none
O=C(NC(=S)NNC(=O)c1cccs1)c1ccccc1	AHR act 51.7
COc1ccccc1NC(=S)N(Cc1ccco1)Cc1cc2cccc(C)c2[nH]c1=O	AHR act 48.4
O=C(N/N=C/c1cn(-c2ccccc2)nc1-c1cc2ccccc2o1)c1c[nH]c2ccccc12	AHR act 109
C=CCn1c(=N)n(CC(=O)c2ccc(Br)s2)c2ccccc21	AHR act 80
CCCOc1ccc(C(=O)NNC(=S)NC(=O)c2cccs2)cc1	none
Clc1nc(-c2cccnc2)nc2scc(-c3ccccc3)c12	AHR act 67.8
